From article PMC3545090 (Biochemistry, 2012)
“Also recorded” adds a separate entry of the source.

Legend:
Syk Y525/526 = test: Western blot of Syk Y525/526 phosphorylation in primary splenic B cells; assay type: cell-based; settings: mouse primary splenic B cells, anti-IgM F(ab′)2
In short: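 Mouse splenic B cells enriched by panning, at 5 × 10^6 cells/mL, pre-treated with tyrosine kinase inhibitor or DMSO vehicle. SAStide biosensor peptide (25 μM) added 15 min before anti-IgM F(ab′)2 (5 μg/mL); harvested 0, 5, 10, 15 min after. Immunoblot: 5% goat serum block 1 h; primary antibodies 1:1,000, 1 h at room temperature; HRP secondary, ECL detection.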

Syk [1] = target: T1, Syk (Homo sapiens, UniProt P43405); test: Western blot of Syk tyrosine phosphorylation in inhibitor-treated DG75 cells; assay type: cell-based; settings: anti-IgM 5 μg/mL + H2O2 1 mM
Syk-EGFP = Syk-EGFP (Mus musculus, UniProt P48025); test: In vitro kinase assay, immobilized Syk-EGFP, ELISA-based fluorescence detection; assay type: biochemical; settings: for rate of phosphorylation compared with other substrates: Syk-EGFP 6 nM, each substrate 4 μM, 5 mM MnCl2, HEPES pH 7.2 (Fig. 2b)
In short: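 Syk-EGFP immunoprecipitated from lysates of DT40 chicken B cells on anti-GFP beads. Bead-bound kinase (6 nM in the 4 μM substrate comparison) was mixed with peptide (4 μM, or a concentration range) in 500 μM ATP, 5 mM MnCl2, HEPES pH 7.2. Timed aliquots were EDTA-quenched. Neutravidin-captured peptide was probed with 4G10 anti-phosphotyrosine and HRP secondary, then read by Amplex Red (ex 532/em 590 nm). Initial velocities were fitted to a sigmoidal curve; three replicates.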

Syk [2] = target: T1, Syk; settings: cited from earlier work
[3] = test system: acute myelogenous leukemia; settings: ref [34]; cited from earlier work
kinases = settings: binding affinity for kinases; ref [30]; cited from earlier work
[4] = test system: peripheral T-cell lymphoma cells; settings: cells with elevated Syk Y525/Y526 phosphorylation; ref [8]; cited from earlier work
rheumatoid arthritis = settings: vs placebo; ref [32]; cited from earlier work
non-Hodgkins lymphomas = settings: ongoing trial, very small cohort; ref [29]; cited from earlier work
DG75 cells = test: Cell toxicity in DG75 cells; assay type: cell-based; settings: high concentrations, in the presence of BCR activation and oxidative stress; loss of tubulin and Syk immunoblot signal
allergic rhinitis = settings: delivered intranasally; ref [31]; cited from earlier work
[5] = 500 μM ATP, average of three replicate experiments
[6] = different enzyme preparation and ATP concentration from this paper, ref [13b]

Syk-EGFP, sequence (P48025 whole entry): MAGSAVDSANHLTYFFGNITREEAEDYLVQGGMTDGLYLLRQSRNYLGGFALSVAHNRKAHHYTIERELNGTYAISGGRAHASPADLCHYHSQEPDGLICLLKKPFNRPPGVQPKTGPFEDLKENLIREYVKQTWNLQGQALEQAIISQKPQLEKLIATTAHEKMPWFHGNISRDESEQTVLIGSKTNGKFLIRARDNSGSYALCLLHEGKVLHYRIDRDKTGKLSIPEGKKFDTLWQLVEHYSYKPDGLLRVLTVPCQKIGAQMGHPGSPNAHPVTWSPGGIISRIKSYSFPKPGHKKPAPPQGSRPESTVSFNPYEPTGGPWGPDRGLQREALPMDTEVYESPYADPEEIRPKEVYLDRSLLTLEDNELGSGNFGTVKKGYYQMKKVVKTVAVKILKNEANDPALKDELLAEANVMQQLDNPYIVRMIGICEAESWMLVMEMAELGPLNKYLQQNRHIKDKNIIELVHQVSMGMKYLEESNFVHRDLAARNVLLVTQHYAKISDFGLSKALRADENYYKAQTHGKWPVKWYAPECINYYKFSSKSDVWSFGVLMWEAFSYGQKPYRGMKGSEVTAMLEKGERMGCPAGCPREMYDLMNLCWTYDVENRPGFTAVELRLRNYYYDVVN

Cc1nc(Nc2ncc(C(=O)Nc3c(C)cccc3Cl)s2)cc(N2CCN(CCO)CC2)n1 [dasatinib]
Y525/526 phosphorylation in the presence of inhibitor (Western blot) (Syk Y525/526): Y525/526 remained phosphorylated
level of Syk tyrosine phosphorylation (Western blot) (Syk [1]): reduction in the level of Syk tyrosine phosphorylation

GGEDPDYEWPSAGGKbGG [Phage]
rate of phosphorylation compared with other substrates (Syk-EGFP; [5]): more efficiently phosphorylated
substrate inhibition at higher concentrations (Syk [2]; phage display peptide, Syk, ref [13d]): greater than 20 μM

gemtuzumab ozogamicin: therapeutic antibody conjugated to a toxin
response in relation to lower Syk expression [3]: lack of response

GGDEEDYEEPDEPGGKbGG [SAStide]
Vmax (Syk-EGFP; SAStide at a range of concentrations, immunoprecipitated Syk-EGFP, 500 μM ATP, 5 mM MnCl2, HEPES pH 7.2, sigmoidal fit, three replicate experiments): 11 ± 1 pmol/min
rate of phosphorylation compared with other substrates (Syk-EGFP; [5]): phosphorylated more rapidly than the previously reported Syktide sequence, but not as rapidly as the phage display-derived sequence; also recorded: phosphorylated more efficiently than the parent Syktide
substrate inhibition (Syk-EGFP; concentrations up to 100 μM, immunoprecipitated Syk-EGFP): no substrate inhibition at concentrations up to 100 μM
Km (Syk-EGFP; read-out: Khalf (substrate concentration at half of Vmax in a sigmoidal curve, analogous to Km), SAStide at a range of concentrations, immunoprecipitated Syk-EGFP, 500 μM ATP, 5 mM MnCl2, HEPES pH 7.2, sigmoidal fit, average of three replicate experiments): 86 ± 10 µM

COc1cc(Nc2ncc(F)c(Nc3ccc4c(n3)NC(=O)C(C)(C)O4)n2)cc(OC)c1OC [R406]
kinase selectivity (kinases): one of the least selective kinase inhibitors evaluated
apoptosis and proliferation [4]: induces apoptosis and blocks proliferation

COc1cc(Nc2ncc(F)c(Nc3ccc4c(n3)N(COP(=O)(O)O)C(=O)C(C)(C)O4)n2)cc(OC)c1OC [fostamatinib]
benefit in rheumatoid arthritis, patients receiving methotrexate (rheumatoid arthritis): significant benefit (over placebo)
response by lymphoma subtype (non-Hodgkins lymphomas): slightly better response in chronic lymphocytic leukemia than the other types
response rates (non-Hodgkins lymphomas): response rates were low overall

Oc1cc(O)cc(/C=C/c2ccc(O)c(O)c2)c1 [piceatannol, 3,4,3′,5′-tetrahydroxy-trans-stilbene]
toxicity to DG75 cells (DG75 cells): toxic to DG75 cells
Y525/526 phosphorylation in the presence of inhibitor (Western blot) (Syk Y525/526): Y525/526 remained phosphorylated
level of Syk tyrosine phosphorylation (Western blot) (Syk [1]): reduction in the level of Syk tyrosine phosphorylation

Oc1cccc(Nc2ncc(F)c(Nc3cccc(O)c3)n2)c1 [R112]
relief of allergic rhinitis symptoms (allergic rhinitis): effective for relieving allergic rhinitis symptoms

GGEDDEYEEVGGKbGG [Syktide]
Km (Syk [2]; [6]): 3 µM
kcat (Syk [2]; [6]): 1.04 s⁻¹
